Measured values gathered from unrelated publications.
Each line is one published result; the experiments were not run side by side.
Cell line: SK-MEL-5
Read-out: cell growth or viability

Compound	technique	time	quantity	value
COc1cc(-c2ccc(-c3ccc(C(=N)N)nc3)s2)cc(OC)c1OC	SRB	–	GI50	1.67 µM
COc1cccc(Oc2ccccc2NC(=O)CNC(=O)c2cccc3ccccc23)c1	SRB	48 h	GI50	0.219 µM
Cc1ncsc1-c1ccc(CNC(=O)[C@@H]2C[C@H](O)CN2C(=O)[C@@H](NC(=O)C2(F)CC2)C(C)(C)C)c(OCCc2ccc(CN3CCN(c4cc(-c5ccccc5O)nnc4N)CC3)cc2)c1	ATP luminescence	7 days	IC50	0.54 µM
COc1ccc(-c2ccc(-c3ccc(C(=N)N)nc3)s2)cc1	SRB	–	GI50	1.79 µM
O=C1NCCc2[nH]c(-c3ccncc3)cc21	–	–	IC50	> 10 µM
COc1ccc(C(=O)/C=C/c2cccnc2)cc1S(N)(=O)=O	SRB	48 h	GI50	14.8 µM
O=C1NC(=NCc2cccs2)S/C1=C\c1ccc2ncccc2c1	–	–	IC50	> 10 µM
COc1ccccc1/C=C/C(=O)c1ccc(OC)c(S(N)(=O)=O)c1	SRB	48 h	GI50	3.9 µM
